{
  "source": "ChEMBL document CHEMBL3286372",
  "about": "“Design, synthesis and structure-activity relationship of novel semi-synthetic flavonoids as antiproliferative agents” (2014)",
  "key": {"[1]": {"tested_on": "MDA-MB-468", "assay": "Growth inhibition of human MDA-MB-468 cells after 48 hrs by coulter counting analysis", "format": "functional", "settings": "MDA-MB-468, 48 h", "outline": "(§1)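 Five-dose NCI-60 follow-up, 0.01–100 µM, made from DMSO stock in buffered saline (final DMSO <1%), in duplicate wells. Cells in RPMI 1640 with 10% FBS at 6×10^4 cells/ml, 37 °C, 5% CO2, 48 h. Cells diluted tenfold in saline, Coulter-counted and corrected for dilution. GI50, TGI and LC50 taken from log concentration–percent growth curves.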"}, "[2]": {"tested_on": "RPMI-8226", "assay": "Growth inhibition of human RPMI8226 cells after 48 hrs by coulter counting analysis", "format": "functional", "settings": "RPMI-8226, 48 h", "outline": "as §1"}, "[3]": {"tested_on": "SNB-19", "assay": "Growth inhibition of human SNB19 cells after 48 hrs by coulter counting analysis", "format": "functional", "settings": "SNB-19, 48 h", "outline": "as §1"}, "[4]": {"tested_on": "A498", "assay": "Growth inhibition of human A498 cells after 48 hrs by coulter counting analysis", "format": "functional", "settings": "A498, 48 h", "outline": "(§2)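 NCI five-dose screen at 0.01-100 µM, diluted from DMSO stocks in buffered saline (final DMSO <1%). Cells at 6×10^4 cells/ml in RPMI 1640 with 10% FBS, in duplicate wells, at 37 °C under 5% CO2 for 48 h. Cells diluted tenfold in saline and Coulter-counted. GI50, TGI and LC50 taken from log concentration-growth inhibition curves.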"}, "[5]": {"tested_on": "T47D", "assay": "Growth inhibition of human T47D cells after 48 hrs by coulter counting analysis", "format": "functional", "outline": "as §1"}, "[6]": {"assay": "Growth inhibition of human UACC257 cells after 48 hrs by coulter counting analysis", "format": "functional", "settings": "UACC-257, 48 h", "outline": "(§3)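 NCI five-dose screen, 0.01-100 µM, from DMSO stocks diluted in buffer saline (final DMSO <1%). Cells grown in RPMI 1640 + 10% FBS, seeded at 6×10^4 cells/ml, in duplicate wells. Exposure 48 h at 37 °C, 5% CO2. Cells diluted 10-fold in saline and counted by Coulter counter. GI50 derived from log concentration–percent growth inhibition curves. Controls carried matching PBS/saline/DMSO.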"}, "[7]": {"assay": "Growth inhibition of human UACC62 cells after 48 hrs by coulter counting analysis", "format": "functional", "settings": "UACC-62, 48 h", "outline": "as §3"}, "[8]": {"tested_on": "COLO 205", "assay": "Growth inhibition of human COLO205 cells after 48 hrs by coulter counting analysis", "format": "functional", "settings": "COLO 205, 48 h", "outline": "as §2"}, "[9]": {"assay": "Growth inhibition of human NCI60 cells after 48 hrs by coulter counting analysis", "format": "functional", "settings": "NCI60, 48 h", "outline": "(§4)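 Five-dose screen (0.01-100 µM, DMSO-solubilized, under 1% DMSO final), cells in RPMI 1640 + 10% FBS at 6×10^4 cells/ml, duplicate wells, 37 °C, 5% CO2, 48 h. Cells then diluted tenfold in saline and counted by Coulter counter with dilution correction. Controls held buffer/saline/DMSO at matching dilutions. GI50 derived from log concentration-percent growth inhibition curves.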"}, "[10]": {"tested_on": "DU-145", "assay": "Growth inhibition of human DU145 cells after 48 hrs by coulter counting analysis", "format": "functional", "settings": "DU-145, 48 h", "outline": "as §2"}, "[11]": {"tested_on": "PC-3", "assay": "Growth inhibition of human PC3 cells after 48 hrs by coulter counting analysis", "format": "functional", "settings": "PC-3, 48 h", "outline": "as §1"}, "[12]": {"tested_on": "HCT-116", "assay": "Growth inhibition of human HCT116 cells at 10 uM after 48 hrs by sulforhodamine B assay relative to control", "format": "functional", "settings": "HCT-116, 48 h, read-out: GI", "outline": "(§5)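 NCI-60 primary screen at a single dose of 10 µM with 48 h continuous exposure. Growth or viability read by sulforhodamine B protein staining and expressed as percent growth inhibition versus untreated cells.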"}, "[13]": {"tested_on": "SK-MEL-28", "assay": "Growth inhibition of human SK-MEL-28 cells after 48 hrs by coulter counting analysis", "format": "functional", "settings": "SK-MEL-28, 48 h", "outline": "as §1"}, "[14]": {"tested_on": "NCI-H322M", "assay": "Growth inhibition of human NCI-H322M cells after 48 hrs by coulter counting analysis", "format": "functional", "outline": "as §1"}, "[15]": {"tested_on": "CCRF-CEM", "assay": "Growth inhibition of human CCRF-CEM cells at 10 uM after 48 hrs by sulforhodamine B assay relative to control", "format": "functional", "settings": "read-out: GI", "outline": "as §5"}, "[16]": {"target": "Glycogen synthase kinase-3 beta (Homo sapiens) (UniProt P49841)", "sequence (P49841 whole entry, looked up)": "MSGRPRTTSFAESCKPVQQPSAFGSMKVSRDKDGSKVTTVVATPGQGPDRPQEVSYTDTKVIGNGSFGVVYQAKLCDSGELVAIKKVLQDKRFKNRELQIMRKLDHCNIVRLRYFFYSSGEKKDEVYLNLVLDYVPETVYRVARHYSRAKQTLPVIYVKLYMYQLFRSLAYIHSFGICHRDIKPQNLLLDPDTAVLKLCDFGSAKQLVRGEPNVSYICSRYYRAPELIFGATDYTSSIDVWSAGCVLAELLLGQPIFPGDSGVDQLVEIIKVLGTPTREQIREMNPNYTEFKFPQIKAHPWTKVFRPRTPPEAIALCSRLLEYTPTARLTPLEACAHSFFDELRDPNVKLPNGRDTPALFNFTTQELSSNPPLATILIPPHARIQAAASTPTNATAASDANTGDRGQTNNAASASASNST", "assay": "Inhibition of GSK-3beta (unknown origin) at 20 uM after 30 mins by scintillation counting analysis relative to control", "outline": "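Recombinant kinases, cloned, expressed and purified in-house. Radiometric ³³P-ATP assay with kinase at ~10-50 nM final and 1-5 µg peptide or protein substrate. Compound at 20 µM final, in duplicate. Reaction started by adding ATP, run 30 min at ambient temperature, then spotted on P81 phosphocellulose. Plates washed in 1% phosphoric acid and counted by scintillation. No-substrate blank subtracted. Result is mean % activity change versus DMSO control.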"}, "[17]": {"tested_on": "HL-60(TB)", "assay": "Growth inhibition of human HL-60(TB) cells after 48 hrs by coulter counting analysis", "format": "functional", "settings": "HL-60, 48 h", "outline": "as §4"}, "[18]": {"tested_on": "MDA-MB-231", "assay": "Growth inhibition of human MDA-MB-231 cells after 48 hrs by coulter counting analysis", "format": "functional", "settings": "MDA-MB-231, 48 h", "outline": "as §2"}, "[19]": {"tested_on": "TK-10", "assay": "Growth inhibition of human TK10 cells after 48 hrs by coulter counting analysis", "format": "functional", "settings": "TK-10, 48 h", "outline": "as §3"}, "[20]": {"tested_on": "MDA-MB-468", "assay": "Growth inhibition of human MDA-MB-468 cells at 10 uM after 48 hrs by sulforhodamine B assay relative to control", "format": "functional", "settings": "MDA-MB-468, 48 h, read-out: GI", "outline": "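NCI-60 primary screen at a single 10 µM dose. Continuous 48 h exposure, with growth or viability estimated by sulforhodamine B protein staining. Reported as percent growth inhibition of treated cells relative to untreated growth.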"}, "[21]": {"assay": "Growth inhibition of human UO31 cells at 10 uM after 48 hrs by sulforhodamine B assay relative to control", "format": "functional", "settings": "UO-31, 48 h, read-out: GI", "outline": "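NCI-60 primary single-dose screen at 10 µM with continuous 48 h exposure. Cell viability/growth read by sulforhodamine B protein staining. Reported as percent growth inhibition relative to untreated cells.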"}, "[22]": {"tested_on": "SF-268", "assay": "Growth inhibition of human SF268 cells after 48 hrs by coulter counting analysis", "format": "functional", "settings": "SF-268, 48 h", "outline": "as §1"}, "[23]": {"assay": "Growth inhibition of human OVCAR4 cells after 48 hrs by coulter counting analysis", "format": "functional", "settings": "OVCAR-4, 48 h", "outline": "as §1"}, "[24]": {"tested_on": "DU-145", "assay": "Growth inhibition of human DU145 cells at 10 uM after 48 hrs by sulforhodamine B assay relative to control", "format": "functional", "settings": "DU-145, 48 h, read-out: GI", "outline": "as §5"}, "[25]": {"tested_on": "SN12C", "assay": "Growth inhibition of human SN12C cells after 48 hrs by coulter counting analysis", "format": "functional", "outline": "as §1"}, "[26]": {"tested_on": "CCRF-CEM", "assay": "Growth inhibition of human CCRF-CEM cells after 48 hrs by coulter counting analysis", "format": "functional", "outline": "as §2"}, "[27]": {"assay": "Growth inhibition of human UO31 cells after 48 hrs by coulter counting analysis", "format": "functional", "settings": "UO-31, 48 h", "outline": "as §3"}, "[28]": {"assay": "Growth inhibition of human EKVX cells after 48 hrs by coulter counting analysis", "format": "functional", "outline": "as §2"}},
  "data": [
    {"smiles": "COc1c2occc2c(OC)c2c(=O)c(CN3CCOCC3)c(/C=C/c3ccc(N(C)C)cc3)oc12", "values": [
      {"measurement": "GI50", "setting": "[1]", "value": 1760, "unit": "nM"},
      {"measurement": "GI50", "setting": "[2]", "value": 1490, "unit": "nM"},
      {"measurement": "GI50", "setting": "[3]", "value": 1980, "unit": "nM"},
      {"measurement": "GI50", "setting": "[4]", "value": 2340, "unit": "nM"},
      {"measurement": "GI50", "setting": "[5]", "value": 2210, "unit": "nM"},
      {"measurement": "GI50", "setting": "[6]", "value": 2540, "unit": "nM"},
      {"measurement": "GI50", "setting": "[7]", "value": 1860, "unit": "nM"},
      {"measurement": "LC50", "setting": "[7]", "value": 7.61, "unit": "µM"},
      {"measurement": "GI50", "setting": "[8]", "value": 1660, "unit": "nM"},
      {"measurement": "CC50", "setting": "[8]; read-out: LC50 (the source's name)", "value": 5.87, "unit": "µM"},
      {"measurement": "LC50", "setting": "[9]", "value": 60.2, "unit": "µM"},
      {"measurement": "TGI", "setting": "[9]", "value": 5.24, "unit": "µM"},
      {"measurement": "GI50", "setting": "[10]", "value": 1670, "unit": "nM"},
      {"measurement": "GI50", "setting": "[11]", "value": 1690, "unit": "nM"},
      {"measurement": "inhibition of growth at 10 µM", "setting": "[12]", "value": 82, "unit": "%"},
      {"measurement": "GI50", "setting": "[13]", "value": 2300, "unit": "nM"},
      {"measurement": "GI50", "setting": "[14]", "value": 1650, "unit": "nM"},
      {"measurement": "inhibition of growth at 10 µM", "setting": "[15]", "value": 95, "unit": "%"},
      {"measurement": "inhibition", "setting": "[16]", "value": 13, "unit": "%"},
      {"measurement": "GI50", "setting": "[17]", "value": 1550, "unit": "nM"},
      {"measurement": "LC50", "setting": "[17]", "value": 9.7, "unit": "µM"},
      {"measurement": "GI50", "setting": "[18]", "value": 2220, "unit": "nM"},
      {"measurement": "GI50", "setting": "[19]", "value": 2460, "unit": "nM"},
      {"measurement": "inhibition of growth at 10 µM", "setting": "[20]", "value": 70, "unit": "%"},
      {"measurement": "inhibition of growth at 10 µM", "setting": "[21]", "value": 63, "unit": "%"},
      {"measurement": "GI50", "setting": "[22]", "value": 2220, "unit": "nM"},
      {"measurement": "GI50", "setting": "[23]", "value": 2470, "unit": "nM"},
      {"measurement": "inhibition of growth at 10 µM", "setting": "[24]", "value": 93, "unit": "%"},
      {"measurement": "GI50", "setting": "[25]", "value": 2450, "unit": "nM"},
      {"measurement": "GI50", "setting": "[26]", "value": 1170, "unit": "nM"},
      {"measurement": "GI50", "setting": "[27]", "value": 1430, "unit": "nM"},
      {"measurement": "GI50", "setting": "[28]", "value": 2240, "unit": "nM"}
    ]}
  ]
}
